# ChEMBL document CHEMBL1151442, “Genetic and phenotypic identification of fusidic acid-resistant mutants with the small-colony-variant phenotype in Staphylococcus aureus” (2007)
# Experiments:
# Type in all cases: functional
# Staphylococcus aureus [1] = assay: Antibacterial activity against fusidic acid-resistant Staphylococcus aureus AH204 harboring deletion of nucleotide 203-231 in rplF gene after 18 to 24 hrs by Etest strip assay
# Procedure, shortened: (§1)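 Mutants of lab strain 8325-4 were selected on LA with FA 2 μg/ml for 48 h at 37°C and purified on selective medium. For the MIC, one colony was suspended in 0.9% NaCl to 0.5 McFarland and swabbed onto Mueller-Hinton agar. An Etest strip was applied and plates were incubated at 37°C for 18–24 h until the lawn was evident.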
# Staphylococcus aureus [2] = assay: Antibacterial activity against fusidic acid-resistant Staphylococcus aureus AH209 harboring deletion of nucleotide 404-427 in rplF gene after 18 to 24 hrs by Etest strip assay; procedure, shortened: as §1
# Staphylococcus aureus [3] = assay: Antibacterial activity against kanamycin-resistant and fusidic acid-susceptible Staphylococcus aureus AH294 harboring Gly628Val mutation in fusA gene after 18 to 24 hrs by Etest strip assay
# Procedure, shortened: (§2)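 Etest MIC: a single colony was suspended in 0.9% NaCl to 0.5 McFarland and swabbed over Mueller-Hinton agar. The strip was applied and plates were incubated at 37°C for 18 to 24 h until an SCV lawn grew.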
# Staphylococcus aureus [4] = assay: Antibacterial activity against fusidic acid-susceptible wild type Staphylococcus aureus 8325-4 after 18 to 24 hrs by Etest strip assay
# Procedure, shortened: (§3)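 The inoculum was a single colony suspended in 0.9% NaCl to 0.5 McFarland and swabbed over a Mueller-Hinton agar plate. An Etest gradient strip was then applied, and the plate was incubated at 37°C for 18 to 24 h until lawn growth was evident. MIC was read from the strip following the manufacturer's instructions.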
# Staphylococcus aureus [5] = assay: Antibacterial activity against kanamycin-resistant Staphylococcus aureus AH333 (SCV-5) harboring TAA stop codon at nucleotide 249 in rplF but gene after 18 to 24 hrs by Etest strip assay
# Procedure, shortened: (§4)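 SCVs of a Rifr 8325-4 derivative were selected on LA with KAN at 8, 16 or 24 μg/ml for 48 h at 37°C. They were purified at the same KAN level and screened on LA plus FA 1 μg/ml.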
# Staphylococcus aureus [6] = assay: Antibacterial activity against fusidic acid-resistant Staphylococcus aureus AH201 harboring Gly452Cys mutation in fusA after 18 to 24 hrs by Etest strip assay; procedure, shortened: as §1
# Staphylococcus aureus [7] = assay: Antibacterial activity against kanamycin-resistant Staphylococcus aureus AH378 (SCV-50) harboring -1 frameshift mutation at nucleotide 221 in rplF gene after 18 to 24 hrs by Etest strip assay; procedure, shortened: as §4
# Staphylococcus aureus [8] = assay: Antibacterial activity against fusidic acid-resistant Staphylococcus aureus AH196 harboring Pro406Leu mutation in fusA gene after 18 to 24 hrs by Etest strip assay; procedure, shortened: as §1
# Staphylococcus aureus [9] = assay: Antibacterial activity against kanamycin-resistant Staphylococcus aureus AH358 (SCV-30) harboring -1 frameshift mutation at nucleotide 423 in rplF gene after 18 to 24 hrs by Etest strip assay; procedure, shortened: as §4
# Staphylococcus aureus [10] = assay: Antibacterial activity against kanamycin-susceptible wild type Staphylococcus aureus AH001 after 18 to 24 hrs by Etest strip assay; procedure, shortened: as §3
# Staphylococcus aureus [11] = assay: Antibacterial activity against kanamycin-resistant Staphylococcus aureus AH383 (SCV-55) harboring TAA stop codon at nucleotide 139 in rplF gene after 18 to 24 hrs by Etest strip assay; procedure, shortened: as §4
# Staphylococcus aureus [12] = assay: Antibacterial activity against kanamycin-resistant Staphylococcus aureus AH377 (SCV-49) harboring +1 frameshift mutation at nucleotide 23 in rplF gene after 18 to 24 hrs by Etest strip assay; procedure, shortened: as §4
# Staphylococcus aureus [13] = assay: Antibacterial activity against kanamycin-resistant and fusidic acid-susceptible Staphylococcus aureus AH416 harboring deletion of nucleotide 395-398 in rplF gene after 18 to 24 hrs by Etest strip assay; procedure, shortened: as §2
# Staphylococcus aureus [14] = assay: Ratio of MIC for kanamycin-resistant Staphylococcus aureus harboring mutations in FusA gene to MIC for wild type kanamycin-susceptible Staphylococcus aureus AH001
# Staphylococcus aureus [15] = assay: Antibacterial activity against kanamycin-resistant Staphylococcus aureus AH374 (SCV-46) harboring -5 frameshift mutation at nucleotide 236-240 in rplF gene after 18 to 24 hrs by Etest strip assay; procedure, shortened: as §4
# Staphylococcus aureus [16] = assay: Antibacterial activity against kanamycin-resistant Staphylococcus aureus AH330 (SCV-2) harboring -1 frameshift mutation at nucleotide 423 in rplF gene after 18 to 24 hrs by Etest strip assay; procedure, shortened: as §4
# Staphylococcus aureus [17] = assay: Antibacterial activity against kanamycin-resistant Staphylococcus aureus AH329 (SCV-1) harboring Arg659Cys mutation in fusA gene after 18 to 24 hrs by Etest strip assay; procedure, shortened: as §4
# Staphylococcus aureus [18] = assay: Antibacterial activity against kanamycin-resistant Staphylococcus aureus AH351 (SCV-23) harboring -4 frameshift mutation at nucleotide 45-48 in rplF gene after 18 to 24 hrs by Etest strip assay; procedure, shortened: as §4
# Staphylococcus aureus [19] = assay: Antibacterial activity against kanamycin-resistant Staphylococcus aureus AH379 (SCV-51) harboring TAA stop codon at nucleotide 418 in rplF but gene after 18 to 24 hrs by Etest strip assay; procedure, shortened: as §4
# Staphylococcus aureus [20] = assay: Ratio of MIC for kanamycin-resistant Staphylococcus aureus harboring mutations in FusE gene to MIC for wild type kanamycin-susceptible Staphylococcus aureus AH001
# Staphylococcus aureus [21] = assay: Antibacterial activity against kanamycin-resistant Staphylococcus aureus AH367 (SCV-39) harboring Gly664Ser mutation in fusA gene after 18 to 24 hrs by Etest strip assay; procedure, shortened: as §4
# Staphylococcus aureus [22] = assay: Antibacterial activity against kanamycin-resistant Staphylococcus aureus AH390 (SCV-62) harboring +1 frameshift mutation at nucleotide 84 in rplF gene after 18 to 24 hrs by Etest strip assay; procedure, shortened: as §4
# Staphylococcus aureus [23] = assay: Antibacterial activity against kanamycin-resistant and fusidic acid-susceptible Staphylococcus aureus AH288 harboring Gly617Asp mutation in fusA gene after 18 to 24 hrs by Etest strip assay; procedure, shortened: as §2
# Staphylococcus aureus [24] = assay: Antibacterial activity against kanamycin-resistant Staphylococcus aureus AH349 (SCV-21) harboring -1 frameshift mutation at nucleotide 404 in rplF gene after 18 to 24 hrs by Etest strip assay; procedure, shortened: as §4
# Staphylococcus aureus [25] = assay: Antibacterial activity against kanamycin-resistant and fusidic acid-susceptible Staphylococcus aureus AH421 harboring Pro404Arg mutation in fusA gene after 18 to 24 hrs by Etest strip assay; procedure, shortened: as §2
# Staphylococcus aureus [26] = assay: Antibacterial activity against kanamycin-resistant Staphylococcus aureus AH364 (SCV-36) harboring Asp434Asn mutation in fusA gene after 18 to 24 hrs by Etest strip assay; procedure, shortened: as §4
# Staphylococcus aureus [27] = assay: Antibacterial activity against kanamycin-resistant Staphylococcus aureus AH340 (SCV-12) harboring Gly617Asp mutation in fusA gene after 18 to 24 hrs by Etest strip assay; procedure, shortened: as §4
# Staphylococcus aureus [28] = assay: Antibacterial activity against kanamycin-resistant Staphylococcus aureus AH334 (SCV-6) harboring Thr436Ile mutation in fusA gene after 18 to 24 hrs by Etest strip assay; procedure, shortened: as §4
# Staphylococcus aureus [29] = assay: Antibacterial activity against fusidic acid-resistant Staphylococcus aureus AH198 harboring Gly452Ser mutation in fusA gene after 18 to 24 hrs by Etest strip assay; procedure, shortened: as §1
# Staphylococcus aureus [30] = assay: Antibacterial activity against fusidic acid-resistant Staphylococcus aureus AH194 harboring Pro404Leu mutation in fusA gene after 18 to 24 hrs by Etest strip assay; procedure, shortened: as §1
# Staphylococcus aureus [31] = assay: Antibacterial activity against fusidic acid-resistant Staphylococcus aureus AH193 harboring TAA stop codon at nucleotide 299 in rplF gene after 18 to 24 hrs by Etest strip assay; procedure, shortened: as §1
Structure (SMILES),MIC (Staphylococcus aureus [1]),MIC (Staphylococcus aureus [2]),MIC (Staphylococcus aureus [3]),MIC (Staphylococcus aureus [4]),MIC (Staphylococcus aureus [5]),MIC (Staphylococcus aureus [6]),MIC (Staphylococcus aureus [7]),MIC (Staphylococcus aureus [8]),MIC (Staphylococcus aureus [9]),MIC (Staphylococcus aureus [10]),MIC (Staphylococcus aureus [11]),MIC (Staphylococcus aureus [12]),MIC (Staphylococcus aureus [13]),fold change (FC) (Staphylococcus aureus [14]),MIC (Staphylococcus aureus [15]),MIC (Staphylococcus aureus [16]),MIC (Staphylococcus aureus [17]),MIC (Staphylococcus aureus [18]),MIC (Staphylococcus aureus [19]),fold change (FC) (Staphylococcus aureus [20]),also measured
CC(=O)O[C@H]1C[C@@]2(C)[C@@H](C[C@@H](O)[C@H]3[C@@]4(C)CC[C@@H](O)[C@@H](C)[C@@H]4CC[C@@]32C)/C1=C(\CCC=C(C)C)C(=O)O [FUSIDIC ACID],4 µg/mL,4 µg/mL,2 µg/mL,0.125 µg/mL,12 µg/mL,12 µg/mL,8 µg/mL,6 µg/mL,12 µg/mL,0.125 µg/mL,16 µg/mL,4 µg/mL,48 µg/mL,32,8 µg/mL,12 µg/mL,12 µg/mL,16 µg/mL,6 µg/mL,32,MIC (Staphylococcus aureus [21]): 12 µg/mL; MIC (Staphylococcus aureus [22]): 16 µg/mL; MIC (Staphylococcus aureus [23]): 6 µg/mL; MIC (Staphylococcus aureus [24]): 4 µg/mL; MIC (Staphylococcus aureus [25]): 3 µg/mL; MIC (Staphylococcus aureus [26]): 256 µg/mL; MIC (Staphylococcus aureus [27]): 4 µg/mL; MIC (Staphylococcus aureus [28]): 48 µg/mL; MIC (Staphylococcus aureus [29]): 32 µg/mL; MIC (Staphylococcus aureus [30]): 4 µg/mL; MIC (Staphylococcus aureus [31]): 4 µg/mL
NC[C@H]1O[C@H](O[C@H]2[C@H](O)[C@@H](O[C@H]3O[C@H](CO)[C@@H](O)[C@H](N)[C@H]3O)[C@H](N)C[C@@H]2N)[C@H](O)[C@@H](O)[C@@H]1O [KANAMYCIN],8 µg/mL,8 µg/mL,16 µg/mL,1.5 µg/mL,8 µg/mL,6 µg/mL,16 µg/mL,3 µg/mL,48 µg/mL,1.5 µg/mL,96 µg/mL,6 µg/mL,256 µg/mL,3,32 µg/mL,128 µg/mL,12 µg/mL,64 µg/mL,12 µg/mL,3,MIC (Staphylococcus aureus [21]): 12 µg/mL; MIC (Staphylococcus aureus [22]): 256 µg/mL; MIC (Staphylococcus aureus [23]): 16 µg/mL; MIC (Staphylococcus aureus [24]): 16 µg/mL; MIC (Staphylococcus aureus [25]): 8 µg/mL; MIC (Staphylococcus aureus [26]): 8 µg/mL; MIC (Staphylococcus aureus [27]): 12 µg/mL; MIC (Staphylococcus aureus [28]): 128 µg/mL; MIC (Staphylococcus aureus [29]): 4 µg/mL; MIC (Staphylococcus aureus [30]): 2 µg/mL; MIC (Staphylococcus aureus [31]): 8 µg/mL
CN[C@@H]1[C@H](O[C@H]2[C@H](O[C@H]3[C@H](O)[C@@H](O)[C@H](N=C(N)N)[C@@H](O)[C@@H]3N=C(N)N)O[C@@H](C)[C@]2(O)C=O)O[C@@H](CO)[C@H](O)[C@H]1O [STREPTOMYCIN],24 µg/mL,16 µg/mL,8 µg/mL,3 µg/mL,24 µg/mL,8 µg/mL,256 µg/mL,8 µg/mL,64 µg/mL,3 µg/mL,192 µg/mL,24 µg/mL,256 µg/mL,3,96 µg/mL,96 µg/mL,24 µg/mL,256 µg/mL,16 µg/mL,3,MIC (Staphylococcus aureus [21]): 16 µg/mL; MIC (Staphylococcus aureus [22]): 64 µg/mL; MIC (Staphylococcus aureus [23]): 32 µg/mL; MIC (Staphylococcus aureus [24]): 64 µg/mL; MIC (Staphylococcus aureus [25]): 12 µg/mL; MIC (Staphylococcus aureus [26]): 24 µg/mL; MIC (Staphylococcus aureus [27]): 24 µg/mL; MIC (Staphylococcus aureus [28]): 192 µg/mL; MIC (Staphylococcus aureus [29]): 6 µg/mL; MIC (Staphylococcus aureus [30]): 8 µg/mL; MIC (Staphylococcus aureus [31]): 24 µg/mL
